Test results published in ChEMBL document CHEMBL5214961, “Novel Allosteric Inhibitor-Derived AKT Proteolysis Targeting Chimeras (PROTACs) Enable Potent and Selective AKT Degradation in KRAS/BRAF Mutant Cells” (J Med Chem, 2022).
Active and inactive are the calls of the source. No cut-off for these calls is given here.

How the values were obtained:
[1] = molecular target: T1, RAC-alpha serine/threonine-protein kinase (Homo sapiens, UniProt P31749); experiment: Induction of AKT degradation in MS21-resistant human PANC-1 cells harboring […] mutant assessed as reduction in total AKT level at 100 nM incubated for 24 hrs by Western blot analysis relative to control; type: cell-based; design: scale not given: the % may be the effect or the level left
Procedure, shortened: (§1)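 Dose-response in DMEM/10% FBS culture: compound at the indicated concentrations, up to 10 μM, for 24 h. Total AKT read by western blot of urea/SDS lysates with β-actin loading control; in SW620 a DC50 was fitted from the concentration-response blot data.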
Target sequence in this assay (P31749 whole entry): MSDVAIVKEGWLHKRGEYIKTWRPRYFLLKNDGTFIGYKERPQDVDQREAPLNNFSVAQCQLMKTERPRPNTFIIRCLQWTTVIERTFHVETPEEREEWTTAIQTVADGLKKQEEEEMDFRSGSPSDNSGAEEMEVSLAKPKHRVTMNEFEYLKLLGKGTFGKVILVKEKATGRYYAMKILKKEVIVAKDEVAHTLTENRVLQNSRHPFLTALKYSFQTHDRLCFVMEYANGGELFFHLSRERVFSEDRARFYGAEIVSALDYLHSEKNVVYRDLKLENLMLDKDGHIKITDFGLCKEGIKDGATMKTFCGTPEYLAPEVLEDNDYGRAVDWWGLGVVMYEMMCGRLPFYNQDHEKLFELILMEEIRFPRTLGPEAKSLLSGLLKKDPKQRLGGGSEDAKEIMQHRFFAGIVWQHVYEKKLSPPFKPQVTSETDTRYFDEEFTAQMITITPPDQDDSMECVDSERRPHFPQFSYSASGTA

PC-3 = experiment: Inhibition of colony formation in human PC-3 cells at 0.1 to 10 uM incubated for 2 weeks with media replacement for every 2 days by crystal violet staining based analysis; type: functional, cell-based; conditions: dose 0.1-10 µM
Procedure, shortened: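 PC3 cells kept 14 days with compound; compound-containing medium replenished every two days. Viable cells stained with 0.5% crystal violet.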

[2] = Plasma concentration in Swiss albino mouse at 75 mg/kg, ip administered as single dose and measured for 12 hrs by LC-MS/MS analysis; type: ADME, organism-based
Procedure, shortened: (§2)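 Single IP dose of 75 mg/kg to male Swiss albino mice (six dosed); compound as HCl salt in 5% v/v NMP, 5% v/v Solutol HS-15, 90% v/v normal saline. About 60 μL plasma taken from three mice at 0.5, 1, 2, 4, 8 and 12 h; LC-MS/MS quantitation (LLOQ 1.02 ng/mL); values are means of 3 mice.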

[3] = molecular target: T1, RAC-alpha serine/threonine-protein kinase; experiment: Induction of AKT degradation in MS21-resistant human COLO 205 cells harboring BRAF mutant assessed as reduction in total AKT level at 1 uM incubated for 24 hrs by Western blot analysis; type: cell-based
Procedure, shortened: (§3)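 Cells grown in DMEM with 10% FBS at 37 °C, 5% CO2, then exposed to compound at 1 μM for 24 h. Lysates made in 2X urea/SDS sample buffer, run on 4–12% Bis-Tris gels, transferred to PVDF, probed for total AKT overnight at 4 °C; HRP/chemiluminescence detection with β-actin as loading control.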
Target sequence in this assay (P31749 whole entry): as above

[4] = molecular target: T1, RAC-alpha serine/threonine-protein kinase; experiment: Induction of AKT degradation in MS-21 resistant human MIA PaCa-2 cells harboring KRAS-mutant assessed as reduction in total Akt level at 1 uM incubated for 24 hrs by Western blot analysis; type: cell-based
Target sequence in this assay (P31749 whole entry): as above

[5] = molecular target: T1, RAC-alpha serine/threonine-protein kinase; experiment: Induction of AKT degradation in MS21-resistant human SK-MEL-239 cells harboring BRAF mutant assessed as reduction in total AKT level at 1 uM incubated for 24 hrs by Western blot analysis; type: cell-based; procedure, shortened: as §3
Target sequence in this assay (P31749 whole entry): as above

[6] = molecular target: Proline-rich AKT1 substrate 1 (Homo sapiens) (UniProt Q96B36); experiment: Inhibition of PRAS40 phosphorylation in human SW620 cells at 1 uM measured after 18 hrs by TMT-MS analysis; type: cell-based
[7] = molecular target: T1, RAC-alpha serine/threonine-protein kinase; experiment: Induction of AKT degradation in MS21-resistant human SW620 cells harboring KRAS/BRAF mutant assessed as reduction in total AKT level at 1 uM measured after 12 hrs by Western blot analysis relative to control; type: cell-based; design: scale not given: the % may be the effect or the level left
Procedure, shortened: (§4)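 SW620 time course: cells given 1 μM compound, with lysates harvested at several time points up to 24 h. Total AKT probed by western blot with β-actin as loading control.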
Target sequence in this assay (P31749 whole entry): as the sequence (P31749 whole entry) above

[8] = Toxicity in Swiss albino mouse assessed as clinical signs at 75 mg/kg, ip administered as single dose and measured for 12 hrs; type: organism-based; conditions: in vivo
Procedure, shortened: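 Male Swiss albino mice given a single 75 mg/kg IP dose in 5% NMP/5% Solutol HS-15/90% saline; watched for clinical signs across a 12 h pharmacokinetic sampling period.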

SW-620 [9] = experiment: Induction of apoptosis in human SW620 cells harboring KRAS mutant assessed as cell death at 5 uM measured upto 72 hrs; type: functional, cell-based
Procedure, shortened: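 SW620 cells given 5 μM compound or DMSO; percent cell death followed with DRAQ7 at 0, 24, 36, 48 and 72 h. Standard errors taken from three independent experiments.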

[10] = molecular target: T1, RAC-alpha serine/threonine-protein kinase; experiment: Induction of AKT degradation in MS21-resistant human PANC-1 cells harboring […] mutant assessed as reduction in total AKT level incubated for 24 hrs by Western blot analysis; type: cell-based; conditions: dose 0.01-10 µM, DDE = dose-dependent effect; procedure, shortened: as §1
Target sequence in this assay (P31749 whole entry): as above

[11] = molecular target: T1, RAC-alpha serine/threonine-protein kinase; experiment: Induction of AKT degradation in MS21-resistant human SW620 cells harboring KRAS/BRAF mutant assessed as reduction in total AKT level at 1 uM by Western blot analysis; type: cell-based; conditions: time 1-24 hrs, TDE = time-dependent effect; procedure, shortened: as §4
[12] = molecular target: T2, RAC-beta serine/threonine-protein kinase (Homo sapiens, UniProt P31751); experiment: Inhibition of AKT2 (unknown origin) preincubated for 20 mins followed by [33P]-ATP addition measured after 120 mins by hotspot kinase assay
T2 sequence (P31751 whole entry): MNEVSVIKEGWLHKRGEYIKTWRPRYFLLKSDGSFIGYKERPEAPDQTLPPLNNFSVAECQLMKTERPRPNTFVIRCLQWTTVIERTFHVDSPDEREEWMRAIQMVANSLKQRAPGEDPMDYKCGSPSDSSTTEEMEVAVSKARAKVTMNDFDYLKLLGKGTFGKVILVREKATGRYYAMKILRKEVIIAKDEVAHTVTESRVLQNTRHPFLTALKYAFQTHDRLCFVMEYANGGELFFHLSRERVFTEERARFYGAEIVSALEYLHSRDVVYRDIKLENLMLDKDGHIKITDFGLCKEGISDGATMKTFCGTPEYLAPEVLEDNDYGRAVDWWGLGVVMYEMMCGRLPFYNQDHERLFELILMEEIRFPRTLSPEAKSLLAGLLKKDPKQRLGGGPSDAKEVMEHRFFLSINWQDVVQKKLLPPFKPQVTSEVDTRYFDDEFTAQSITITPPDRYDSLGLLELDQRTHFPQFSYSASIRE

[13] = molecular target: RAC-gamma serine/threonine-protein kinase (Homo sapiens, UniProt Q9Y243); experiment: Inhibition of AKT3 (unknown origin) preincubated for 20 mins followed by [33P]-ATP addition measured after 120 mins by hotspot kinase assay
RAC-gamma serine/threonine-protein kinase, sequence (Q9Y243 whole entry): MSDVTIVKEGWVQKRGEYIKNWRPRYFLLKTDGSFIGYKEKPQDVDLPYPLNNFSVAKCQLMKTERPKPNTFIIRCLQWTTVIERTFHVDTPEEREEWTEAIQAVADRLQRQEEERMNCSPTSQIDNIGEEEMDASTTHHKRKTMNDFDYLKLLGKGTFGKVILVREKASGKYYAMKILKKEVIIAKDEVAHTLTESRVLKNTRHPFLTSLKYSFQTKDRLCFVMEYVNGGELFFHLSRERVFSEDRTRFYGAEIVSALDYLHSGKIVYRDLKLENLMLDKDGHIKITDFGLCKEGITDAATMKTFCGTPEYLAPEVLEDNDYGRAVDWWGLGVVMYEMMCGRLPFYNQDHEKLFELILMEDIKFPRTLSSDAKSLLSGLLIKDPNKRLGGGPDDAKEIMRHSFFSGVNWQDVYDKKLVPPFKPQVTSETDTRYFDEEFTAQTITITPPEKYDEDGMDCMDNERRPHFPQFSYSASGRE

[14] = molecular target: T1, RAC-alpha serine/threonine-protein kinase; experiment: Inhibition of AKT1 (unknown origin) preincubated for 20 mins followed by [33P]-ATP addition measured after 120 mins by hotspot kinase assay
[15] = molecular target: T1, RAC-alpha serine/threonine-protein kinase; experiment: Induction of AKT degradation in MS21-resistant human SW620 cells harboring KRAS/BRAF mutant assessed as reduction in total AKT level at 100 nM incubated for 24 hrs by Western blot analysis relative to control; type: cell-based; design: scale not given: the % may be the effect or the level left; procedure, shortened: as §1
SW-620 [16] = experiment: Antiproliferative activity against human SW620 cells harboring KRAS mutant assessed as inhibition of cell growth incubated for 5 days by IncuCyte live-cell imaging analysis; type: functional, cell-based; conditions: SW-620, 120 h, time 5 day
[17] = molecular target: T1, RAC-alpha serine/threonine-protein kinase; experiment: Induction of AKT degradation in MS21-resistant human PANC-1 cells harboring […] mutant assessed as reduction in total AKT level at 1 uM incubated for 24 hrs by Western blot analysis; type: cell-based; procedure, shortened: as §3
[18] = molecular target: T1, RAC-alpha serine/threonine-protein kinase; experiment: Induction of AKT degradation in human SW620 cells assessed as reduction in total AKT level at 1 uM measured after 18 hrs by TMT-MS analysis; type: cell-based
Procedure, shortened: (§5)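 SW620 cells treated at 1 μM for 18 h, two biological replicates per condition. Lysates in 8 M urea were reduced with DTT, alkylated with iodoacetamide, digested with trypsin, labeled with TMT, split into 22 fractions and analyzed by nanoLC-MS/MS on a Q-Exactive HF-X. Output is log2 fold change against p value.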

[19] = molecular target: T2, RAC-beta serine/threonine-protein kinase; experiment: Induction of AKT2 degradation in human SW620 cells at 0.01 to 10 uM incubated for 24 hrs by Western blot analysis; type: cell-based; conditions: dose 0.01-10 µM
[20] = molecular target: T1, RAC-alpha serine/threonine-protein kinase; experiment: Induction of AKT degradation in MS21-resistant human SW620 cells harboring KRAS/BRAF mutant assessed as reduction in total AKT level incubated for 24 hrs by Western blot analysis; type: cell-based; procedure, shortened: as §1
Target sequence in this assay (P31749 whole entry, looked up, change not shown): as the sequence (P31749 whole entry) above

[21] = molecular target: T1, RAC-alpha serine/threonine-protein kinase; experiment: Induction of AKT degradation in MS-21 resistant human SW620 cells harboring KRAS-mutant assessed as reduction in total Akt level at 1 uM incubated for 24 hrs by Western blot analysis; type: cell-based; procedure, shortened: as §3
[22] = molecular target: T1, RAC-alpha serine/threonine-protein kinase; experiment: Induction of AKT degradation in MS21-resistant human HT-29 cells harboring BRAF/PI3KA mutant assessed as reduction in total AKT level at 1 uM incubated for 24 hrs by Western blot analysis; type: cell-based; procedure, shortened: as §3
[23] = Cmax in Swiss albino mouse at 75 mg/kg, ip administered as single dose and measured for 12 hrs by LC-MS/MS analysis; type: ADME, organism-based; design: dose 75 mg/kg, time 12 hrs, route ip; conditions: in vivo; procedure, shortened: as §2
[24] = Tmax in Swiss albino mouse at 75 mg/kg, ip administered as single dose and measured for 12 hrs by LC-MS/MS analysis; type: ADME, organism-based; conditions: in vivo; procedure, shortened: as §2
[25] = molecular target: T1, RAC-alpha serine/threonine-protein kinase; experiment: Induction of AKT1 degradation in human SW620 cells at 0.01 to 10 uM incubated for 24 hrs by Western blot analysis; type: cell-based; conditions: dose 0.01-10 µM
[26] = molecular target: T2, RAC-beta serine/threonine-protein kinase; experiment: Induction of AKT2 degradation in human SW620 cells assessed as reduction in total AKT level at 1 uM measured after 18 hrs by TMT-MS analysis; type: cell-based; procedure, shortened: as §5

Cc1ncsc1-c1ccc([C@H](C)NC(=O)[C@@H]2C[C@@H](O)CN2C(=O)[C@@H](NC(=O)CCCCCCCCCCNC(=O)CCc2cccc(-c3ccc4nc(-c5cccnc5N)n(-c5ccc(C6(N)CCC6)cc5)c4n3)c2)C(C)(C)C)cc1
Activity [1]: 100%
inhibition (PC-3): Active
concentration at 12 h [2]: > 100 nM
Activity [3]: Active
Activity [4]: Active
Activity [5]: Active
inhibition [6]: Active
Activity [7]: 100%
Activity [8]: Non-Toxic
Activity (SW-620 [9]): Active
Activity [10]: Dde
Activity [11]: Tde
IC50 [12]: 90 nM
IC50 [13]: 544 nM
IC50 [14]: 798 nM
Activity [15]: 100%
GI50 (SW-620 [16]): 3.1 µM
Activity [17]: Active
Activity [18]: Active
Activity [19]: Active
EC50 [20]: 23 nM
Activity [21]: Active
Activity [22]: Active
Cmax [23]: 1000 nM
Tmax [24]: 30 min
Activity [25]: Active
Activity [26]: Active
